Measured values from ChEMBL document CHEMBL3351833, “Synthesis and Biological Evaluation of Pyrazolo[1,5-a]pyrimidine Compounds as Potent and Selective Pim-1 Inhibitors” (ACS Med Chem Lett, 2015).
Each block holds one molecule with its values, some of them ahead of it.

Columns and labels:
[1] = target: Serine/threonine-protein kinase pim-2 (Homo sapiens, UniProt Q9P1W9); test: Inhibition of Pim2 (unknown origin) using luciferase-luciferin based ATP detection reagent by Kinase-Glo assay
[2] = target: T1, Serine/threonine-protein kinase pim-1 (Homo sapiens, UniProt P11309); test: Inhibition of Pim1 (unknown origin) using luciferase-luciferin based ATP detection reagent by Kinase-Glo assay
Target sequence in this assay (P11309 whole entry): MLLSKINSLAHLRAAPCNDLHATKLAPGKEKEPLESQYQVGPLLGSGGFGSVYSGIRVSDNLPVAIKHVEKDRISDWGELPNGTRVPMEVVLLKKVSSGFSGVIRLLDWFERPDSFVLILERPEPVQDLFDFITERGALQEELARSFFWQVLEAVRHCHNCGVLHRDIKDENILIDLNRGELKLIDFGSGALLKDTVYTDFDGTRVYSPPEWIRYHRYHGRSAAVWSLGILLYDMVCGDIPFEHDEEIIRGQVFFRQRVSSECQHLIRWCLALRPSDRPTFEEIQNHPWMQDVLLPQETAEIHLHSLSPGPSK

[3] = target: Voltage-gated inwardly rectifying potassium channel KCNH2 (Homo sapiens, UniProt Q12809); test: Inhibition of human ERG expressed in CHO cells by automated patch clamp method; format: cell-based
[4] = target: T1, Serine/threonine-protein kinase pim-1; test: Inhibition of Pim1 (unknown origin) using luciferase-luciferin based ATP detection reagent at 1 uM by Kinase-Glo assay
Target sequence in this assay (P11309 whole entry, looked up): as the sequence (P11309 whole entry) above

[5] = target: T2, Homeodomain-interacting protein kinase 4 (Homo sapiens) (UniProt Q8NE63); test: Inhibition of HIPK4 (unknown origin) at 1 uM
T2 sequence (whole entry): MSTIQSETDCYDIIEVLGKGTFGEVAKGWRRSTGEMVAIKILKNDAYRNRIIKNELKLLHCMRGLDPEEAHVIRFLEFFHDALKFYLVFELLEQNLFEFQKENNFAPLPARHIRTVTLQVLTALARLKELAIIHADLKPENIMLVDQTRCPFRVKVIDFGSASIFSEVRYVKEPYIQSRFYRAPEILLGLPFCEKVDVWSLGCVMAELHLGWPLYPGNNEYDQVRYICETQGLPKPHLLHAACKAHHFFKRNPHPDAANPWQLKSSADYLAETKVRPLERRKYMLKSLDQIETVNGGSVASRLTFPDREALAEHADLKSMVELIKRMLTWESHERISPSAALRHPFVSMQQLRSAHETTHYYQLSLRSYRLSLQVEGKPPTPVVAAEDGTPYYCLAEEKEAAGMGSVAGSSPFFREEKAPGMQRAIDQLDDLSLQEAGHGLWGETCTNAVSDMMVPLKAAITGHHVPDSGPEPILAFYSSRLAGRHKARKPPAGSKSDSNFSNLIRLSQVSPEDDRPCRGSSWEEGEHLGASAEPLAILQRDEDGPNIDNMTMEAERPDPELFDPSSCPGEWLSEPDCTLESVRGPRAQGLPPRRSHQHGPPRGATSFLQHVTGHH

[6] = Growth inhibition of human HSC3 cells after 24 hrs by Clonogenic cell survival assay; format: functional, cell-based; conditions: HSC-3, 24 h
Outline: (§1)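 Two-dimensional colony formation (clonogenic survival) of human UM-UC-3 bladder carcinoma and HSC-3 oral squamous carcinoma cells, assessing the cytostatic effect on colony growth.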

[7] = target: Casein kinase II subunit alpha (Homo sapiens) (UniProt P68400); test: Inhibition of CK2a (unknown origin) at 1 uM
[8] = target: Homeodomain-interacting protein kinase 2 (Homo sapiens) (UniProt Q9H2X6); test: Inhibition of HIPK2 (unknown origin) at 1 uM
[9] = target: Macrophage colony-stimulating factor 1 receptor (Homo sapiens) (UniProt P07333); test: Inhibition of FMS (unknown origin) at 1 uM
[10] = target: Tyrosine-protein kinase Lck (Homo sapiens) (UniProt P06239); test: Inhibition of LCK (unknown origin) at 1 uM
[11] = target: T3, Serine/threonine-protein kinase haspin (Homo sapiens) (UniProt Q8TF76); test: Inhibition of Haspin (unknown origin) at 1 uM
T3 sequence (whole entry): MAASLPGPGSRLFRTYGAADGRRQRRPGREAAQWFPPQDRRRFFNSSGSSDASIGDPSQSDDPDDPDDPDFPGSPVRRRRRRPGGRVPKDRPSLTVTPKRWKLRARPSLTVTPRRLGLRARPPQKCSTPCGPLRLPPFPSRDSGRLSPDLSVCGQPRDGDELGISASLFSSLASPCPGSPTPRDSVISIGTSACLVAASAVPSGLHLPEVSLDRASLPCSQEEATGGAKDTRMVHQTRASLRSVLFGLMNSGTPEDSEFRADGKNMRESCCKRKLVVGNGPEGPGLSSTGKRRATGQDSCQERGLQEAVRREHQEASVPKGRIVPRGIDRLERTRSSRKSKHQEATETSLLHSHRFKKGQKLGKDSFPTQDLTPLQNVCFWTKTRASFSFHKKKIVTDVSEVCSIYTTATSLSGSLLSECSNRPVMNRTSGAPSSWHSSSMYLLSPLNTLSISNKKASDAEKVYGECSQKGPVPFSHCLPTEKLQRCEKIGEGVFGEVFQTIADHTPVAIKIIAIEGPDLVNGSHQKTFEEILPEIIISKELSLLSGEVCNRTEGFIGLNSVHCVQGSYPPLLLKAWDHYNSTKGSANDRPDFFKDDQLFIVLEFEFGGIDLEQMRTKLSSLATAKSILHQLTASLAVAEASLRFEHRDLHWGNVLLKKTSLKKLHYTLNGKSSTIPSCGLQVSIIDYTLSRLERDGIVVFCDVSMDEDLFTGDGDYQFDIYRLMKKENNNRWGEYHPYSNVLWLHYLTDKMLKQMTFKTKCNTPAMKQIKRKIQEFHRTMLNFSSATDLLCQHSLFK

[12] = target: BDNF/NT-3 growth factors receptor (Homo sapiens) (UniProt Q16620); test: Inhibition of TRKB (unknown origin) at 1 uM
[13] = target: NT-3 growth factor receptor (Homo sapiens) (UniProt Q16288); test: Inhibition of TRKC (unknown origin) at 1 uM
[14] = target: Proto-oncogene tyrosine-protein kinase Src (Homo sapiens) (UniProt P12931); test: Inhibition of c-Src (unknown origin) at 1 uM
[15] = target: Tyrosine-protein kinase Fyn (Homo sapiens) (UniProt P06241); test: Inhibition of FYN (unknown origin) at 1 uM
[16] = target: Tyrosine-protein kinase JAK2 (Homo sapiens) (UniProt O60674); test: Inhibition of JAK2 (unknown origin) at 1 uM
[17] = target: Tyrosine-protein kinase Yes (Homo sapiens) (UniProt P07947); test: Inhibition of YES1 (unknown origin) at 1 uM
[18] = target: Receptor-type tyrosine-protein kinase FLT3 (Homo sapiens) (UniProt P36888); conditions: 1 uM
[19] = target: T4, Receptor-type tyrosine-protein kinase FLT3 (Homo sapiens, UniProt P36888); test: Inhibition of human Flt3 (unknown origin)
T4 sequence (P36888 whole entry): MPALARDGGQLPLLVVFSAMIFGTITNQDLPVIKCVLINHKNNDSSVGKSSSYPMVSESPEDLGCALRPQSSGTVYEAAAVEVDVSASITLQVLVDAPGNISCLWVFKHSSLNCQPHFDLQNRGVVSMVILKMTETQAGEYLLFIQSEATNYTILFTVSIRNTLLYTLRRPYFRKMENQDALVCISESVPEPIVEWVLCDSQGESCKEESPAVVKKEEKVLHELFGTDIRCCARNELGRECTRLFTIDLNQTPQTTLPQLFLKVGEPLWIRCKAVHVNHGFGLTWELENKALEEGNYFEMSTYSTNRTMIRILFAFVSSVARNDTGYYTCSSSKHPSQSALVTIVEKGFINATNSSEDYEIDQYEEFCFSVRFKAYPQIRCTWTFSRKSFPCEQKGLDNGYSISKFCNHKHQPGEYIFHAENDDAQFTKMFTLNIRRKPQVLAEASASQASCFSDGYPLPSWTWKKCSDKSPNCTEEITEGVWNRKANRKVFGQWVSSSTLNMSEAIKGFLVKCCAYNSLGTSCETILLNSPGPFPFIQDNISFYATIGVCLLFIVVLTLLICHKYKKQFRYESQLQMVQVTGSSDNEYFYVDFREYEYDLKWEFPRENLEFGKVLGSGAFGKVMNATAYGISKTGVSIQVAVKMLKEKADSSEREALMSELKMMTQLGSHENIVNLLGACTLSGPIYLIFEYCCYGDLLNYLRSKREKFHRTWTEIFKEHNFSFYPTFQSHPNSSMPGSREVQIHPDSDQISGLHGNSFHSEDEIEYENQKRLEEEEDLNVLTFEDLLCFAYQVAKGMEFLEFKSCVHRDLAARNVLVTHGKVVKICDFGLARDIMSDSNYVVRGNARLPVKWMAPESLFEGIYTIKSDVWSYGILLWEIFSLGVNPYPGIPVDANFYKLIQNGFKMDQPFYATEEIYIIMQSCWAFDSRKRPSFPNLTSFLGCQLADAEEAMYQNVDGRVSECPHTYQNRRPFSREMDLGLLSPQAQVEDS

[20] = Growth inhibition of human UM-UC-3 cells after 24 hrs by Clonogenic cell survival assay; format: functional, cell-based; conditions: UMUC3, 24 h; outline: as §1
[21] = target: High affinity nerve growth factor receptor (Homo sapiens) (UniProt P04629); test: Inhibition of TRKA (unknown origin) at 1 uM
[22] = target: T5, Muscle, skeletal receptor tyrosine-protein kinase (Homo sapiens) (UniProt O15146); test: Inhibition of MUSK (unknown origin) at 1 uM
T5 sequence (whole entry): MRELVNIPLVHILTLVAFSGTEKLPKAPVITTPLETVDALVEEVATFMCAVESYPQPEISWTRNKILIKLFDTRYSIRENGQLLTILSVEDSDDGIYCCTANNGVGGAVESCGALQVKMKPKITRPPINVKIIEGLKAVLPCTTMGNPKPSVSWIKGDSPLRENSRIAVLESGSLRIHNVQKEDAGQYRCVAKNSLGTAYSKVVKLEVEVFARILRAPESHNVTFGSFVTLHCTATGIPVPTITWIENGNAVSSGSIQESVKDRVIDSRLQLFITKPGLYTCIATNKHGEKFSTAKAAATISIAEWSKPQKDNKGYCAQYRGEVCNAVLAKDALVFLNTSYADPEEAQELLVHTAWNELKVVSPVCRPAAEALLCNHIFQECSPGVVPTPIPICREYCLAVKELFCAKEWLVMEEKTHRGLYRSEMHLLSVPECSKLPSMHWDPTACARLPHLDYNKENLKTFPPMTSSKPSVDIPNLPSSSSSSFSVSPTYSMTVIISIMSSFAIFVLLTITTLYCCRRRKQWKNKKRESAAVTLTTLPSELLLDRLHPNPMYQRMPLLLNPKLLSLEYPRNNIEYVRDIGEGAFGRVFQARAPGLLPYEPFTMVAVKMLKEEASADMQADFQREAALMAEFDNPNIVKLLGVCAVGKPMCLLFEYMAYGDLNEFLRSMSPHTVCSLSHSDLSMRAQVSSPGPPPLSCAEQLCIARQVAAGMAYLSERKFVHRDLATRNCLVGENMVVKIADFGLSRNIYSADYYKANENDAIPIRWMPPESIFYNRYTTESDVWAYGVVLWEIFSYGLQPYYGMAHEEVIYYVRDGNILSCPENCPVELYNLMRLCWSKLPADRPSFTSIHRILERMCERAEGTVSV

Chain of Serine/threonine-protein kinase pim-2 (Q9P1W9 whole entry): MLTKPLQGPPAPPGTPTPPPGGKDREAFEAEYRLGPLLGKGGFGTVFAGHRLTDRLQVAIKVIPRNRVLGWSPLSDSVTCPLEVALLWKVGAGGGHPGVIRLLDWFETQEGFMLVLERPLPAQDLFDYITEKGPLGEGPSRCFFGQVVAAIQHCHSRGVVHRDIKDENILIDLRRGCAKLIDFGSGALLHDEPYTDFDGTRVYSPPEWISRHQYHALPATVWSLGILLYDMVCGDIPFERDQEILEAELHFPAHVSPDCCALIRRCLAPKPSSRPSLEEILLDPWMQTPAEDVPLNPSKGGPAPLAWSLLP
Chain of Proto-oncogene tyrosine-protein kinase Src (Homo sapiens) (P12931 2-536 limits assumed): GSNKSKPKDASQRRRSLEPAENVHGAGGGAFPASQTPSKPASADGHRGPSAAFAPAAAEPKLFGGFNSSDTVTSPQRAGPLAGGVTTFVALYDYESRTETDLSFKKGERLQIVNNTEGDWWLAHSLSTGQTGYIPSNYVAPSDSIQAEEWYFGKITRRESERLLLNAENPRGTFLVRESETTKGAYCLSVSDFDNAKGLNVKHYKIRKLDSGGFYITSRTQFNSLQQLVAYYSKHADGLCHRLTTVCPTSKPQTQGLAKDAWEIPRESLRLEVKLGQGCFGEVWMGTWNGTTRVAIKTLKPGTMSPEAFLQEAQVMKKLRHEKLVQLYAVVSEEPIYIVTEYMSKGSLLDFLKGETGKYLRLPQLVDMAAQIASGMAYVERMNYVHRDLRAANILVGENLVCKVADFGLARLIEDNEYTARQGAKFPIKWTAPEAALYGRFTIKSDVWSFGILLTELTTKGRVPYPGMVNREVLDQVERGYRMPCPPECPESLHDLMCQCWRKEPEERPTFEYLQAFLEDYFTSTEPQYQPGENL
Chain of High affinity nerve growth factor receptor (Homo sapiens) (P04629 33-796 limits assumed): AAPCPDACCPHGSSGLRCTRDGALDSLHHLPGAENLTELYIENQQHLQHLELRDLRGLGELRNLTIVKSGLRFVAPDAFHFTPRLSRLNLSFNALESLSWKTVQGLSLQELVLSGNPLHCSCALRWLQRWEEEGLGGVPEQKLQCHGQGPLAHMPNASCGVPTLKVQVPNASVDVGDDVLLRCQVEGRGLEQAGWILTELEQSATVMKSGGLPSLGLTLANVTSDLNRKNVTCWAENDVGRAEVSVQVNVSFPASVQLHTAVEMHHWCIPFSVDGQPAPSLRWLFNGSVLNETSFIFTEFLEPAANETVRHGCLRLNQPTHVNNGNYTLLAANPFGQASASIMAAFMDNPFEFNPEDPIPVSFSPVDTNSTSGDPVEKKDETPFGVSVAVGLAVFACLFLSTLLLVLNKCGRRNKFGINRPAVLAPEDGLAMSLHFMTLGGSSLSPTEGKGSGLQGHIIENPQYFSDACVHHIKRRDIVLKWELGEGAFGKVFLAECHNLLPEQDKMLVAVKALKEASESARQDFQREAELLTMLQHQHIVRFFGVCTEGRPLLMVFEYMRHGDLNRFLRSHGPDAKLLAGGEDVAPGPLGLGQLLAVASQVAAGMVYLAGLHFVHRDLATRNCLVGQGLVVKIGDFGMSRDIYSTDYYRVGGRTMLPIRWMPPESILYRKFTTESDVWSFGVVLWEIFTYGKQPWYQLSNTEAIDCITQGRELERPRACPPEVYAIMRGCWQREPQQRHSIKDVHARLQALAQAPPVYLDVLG
Chain of Tyrosine-protein kinase Lck (Homo sapiens) (P06239 2-509 limits assumed): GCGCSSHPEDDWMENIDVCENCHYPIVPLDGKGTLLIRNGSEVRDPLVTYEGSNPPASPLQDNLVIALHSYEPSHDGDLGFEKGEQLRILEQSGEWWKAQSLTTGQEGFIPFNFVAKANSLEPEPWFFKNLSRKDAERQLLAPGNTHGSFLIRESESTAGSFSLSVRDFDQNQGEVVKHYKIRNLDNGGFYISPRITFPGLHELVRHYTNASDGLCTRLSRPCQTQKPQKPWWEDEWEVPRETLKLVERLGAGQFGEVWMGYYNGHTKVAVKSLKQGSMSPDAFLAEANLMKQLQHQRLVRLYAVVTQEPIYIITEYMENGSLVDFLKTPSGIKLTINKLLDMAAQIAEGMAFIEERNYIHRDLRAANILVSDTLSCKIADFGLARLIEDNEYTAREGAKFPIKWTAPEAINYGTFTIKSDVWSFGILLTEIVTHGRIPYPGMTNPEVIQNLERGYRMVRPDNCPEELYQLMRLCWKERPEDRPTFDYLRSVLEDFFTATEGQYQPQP
Chain of Homeodomain-interacting protein kinase 2 (Homo sapiens) (Q9H2X6 whole entry, looked up): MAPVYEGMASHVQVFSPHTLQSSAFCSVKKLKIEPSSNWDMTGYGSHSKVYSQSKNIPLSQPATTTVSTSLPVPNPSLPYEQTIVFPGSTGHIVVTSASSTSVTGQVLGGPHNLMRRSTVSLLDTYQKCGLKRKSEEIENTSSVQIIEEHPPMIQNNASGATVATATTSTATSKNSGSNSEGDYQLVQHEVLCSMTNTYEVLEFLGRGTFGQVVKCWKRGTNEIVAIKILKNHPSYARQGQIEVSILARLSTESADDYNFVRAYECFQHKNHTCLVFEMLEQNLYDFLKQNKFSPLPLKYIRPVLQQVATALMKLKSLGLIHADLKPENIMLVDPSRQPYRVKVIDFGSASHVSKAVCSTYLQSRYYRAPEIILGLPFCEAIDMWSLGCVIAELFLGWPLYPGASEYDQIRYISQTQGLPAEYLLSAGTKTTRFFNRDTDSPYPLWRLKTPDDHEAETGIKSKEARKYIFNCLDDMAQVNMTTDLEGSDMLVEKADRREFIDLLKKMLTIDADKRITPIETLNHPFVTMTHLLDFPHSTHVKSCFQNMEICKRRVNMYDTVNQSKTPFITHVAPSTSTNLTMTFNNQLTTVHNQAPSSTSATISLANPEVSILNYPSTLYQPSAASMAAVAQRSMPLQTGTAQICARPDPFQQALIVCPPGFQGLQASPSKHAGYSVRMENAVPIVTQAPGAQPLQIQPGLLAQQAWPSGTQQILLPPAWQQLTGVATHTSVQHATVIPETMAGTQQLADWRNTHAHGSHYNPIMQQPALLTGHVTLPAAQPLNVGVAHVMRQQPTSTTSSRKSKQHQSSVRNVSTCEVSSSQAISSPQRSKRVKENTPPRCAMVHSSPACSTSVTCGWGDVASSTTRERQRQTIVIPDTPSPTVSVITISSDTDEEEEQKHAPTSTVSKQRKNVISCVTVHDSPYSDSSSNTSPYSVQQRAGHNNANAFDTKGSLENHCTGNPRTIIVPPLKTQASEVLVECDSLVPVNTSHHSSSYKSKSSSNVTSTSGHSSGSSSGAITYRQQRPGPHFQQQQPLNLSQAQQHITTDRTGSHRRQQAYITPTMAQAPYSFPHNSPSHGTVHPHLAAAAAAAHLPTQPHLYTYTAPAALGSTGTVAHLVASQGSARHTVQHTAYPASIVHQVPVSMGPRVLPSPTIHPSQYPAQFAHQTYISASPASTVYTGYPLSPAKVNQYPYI
Chain of NT-3 growth factor receptor (Homo sapiens) (Q16288 32-839 limits assumed): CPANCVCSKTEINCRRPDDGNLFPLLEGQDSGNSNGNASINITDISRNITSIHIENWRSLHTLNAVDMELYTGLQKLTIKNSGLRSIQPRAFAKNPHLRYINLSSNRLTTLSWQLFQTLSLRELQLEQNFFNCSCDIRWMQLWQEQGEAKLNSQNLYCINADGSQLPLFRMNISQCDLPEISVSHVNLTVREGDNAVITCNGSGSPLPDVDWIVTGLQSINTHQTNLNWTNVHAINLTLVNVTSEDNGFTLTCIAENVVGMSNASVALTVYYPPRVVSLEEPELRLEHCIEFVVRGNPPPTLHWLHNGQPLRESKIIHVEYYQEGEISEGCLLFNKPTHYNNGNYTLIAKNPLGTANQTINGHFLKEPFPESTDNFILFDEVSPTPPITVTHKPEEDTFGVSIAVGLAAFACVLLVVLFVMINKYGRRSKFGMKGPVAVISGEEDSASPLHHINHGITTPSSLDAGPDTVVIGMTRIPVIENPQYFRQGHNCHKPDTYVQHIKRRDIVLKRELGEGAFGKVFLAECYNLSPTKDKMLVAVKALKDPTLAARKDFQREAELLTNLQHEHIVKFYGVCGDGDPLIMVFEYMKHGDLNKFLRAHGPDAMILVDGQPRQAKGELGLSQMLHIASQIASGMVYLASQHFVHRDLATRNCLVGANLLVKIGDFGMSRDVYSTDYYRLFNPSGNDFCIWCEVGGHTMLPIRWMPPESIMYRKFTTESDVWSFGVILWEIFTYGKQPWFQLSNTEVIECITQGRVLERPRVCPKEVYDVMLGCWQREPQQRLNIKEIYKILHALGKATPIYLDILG

IC50 ([1]; read-out: IC50): 0.987 µM
SMILES: N[C@H]1CCCN(c2ccn3ncc(-c4cccc(OC(F)(F)F)c4)c3n2)C1

IC50 ([2]; read-out: IC50): 0.633 µM
IC50 ([1]; read-out: IC50): 3.73 µM
SMILES: FC(F)(F)Oc1cccc(-c2cnn3ccc(NCC4CCOCC4)nc23)c1

IC50 ([1]; read-out: IC50): 2.04 µM
SMILES: C[C@]1(O)CC[C@H](Nc2ccn3ncc(-c4cccc(OC(F)(F)F)c4)c3n2)CC1

IC50 ([1]; read-out: IC50): 1.49 µM
SMILES: CN1CCC(CNc2ccn3ncc(-c4cccc(OC(F)(F)F)c4)c3n2)CC1

IC50 ([1]; read-out: IC50): 0.732 µM
SMILES: N[C@H]1CC[C@H](Nc2ccn3ncc(-c4cccc(Cl)c4)c3n2)CC1

IC50 ([1]; read-out: IC50): 6.02 µM
SMILES: O=S1(=O)CCC(CNc2ccn3ncc(-c4cccc(C(F)(F)F)c4)c3n2)CC1

IC50 [2]: Not Active
IC50 [1]: Not Active
SMILES: O=S1(=O)CCC(Nc2ccn3ncc(-c4cccc(C(F)(F)F)c4)c3n2)CC1

IC50 ([1]; read-out: IC50): 8.16 µM
SMILES: O=S1(=O)CCC(CNc2ccn3ncc(-c4cccc(OC(F)(F)F)c4)c3n2)CC1

IC50 ([1]; read-out: IC50): 2 µM
SMILES: N[C@H]1CCCN(c2ccn3ncc(-c4cccc(Cl)c4)c3n2)C1

IC50 ([1]; read-out: IC50): 3.62 µM
SMILES: CO[C@H]1CC[C@H](Nc2ccn3ncc(-c4cccc(OC(F)(F)F)c4)c3n2)CC1

IC50 ([1]; read-out: IC50): 2.07 µM
SMILES: O=S1(=O)CCC(CNc2ccn3ncc(-c4cccc(Cl)c4)c3n2)CC1

inhibition [4]: > 98%
inhibition [5]: > 80%
inhibition [7]: > 50%
inhibition [8]: > 50%
inhibition [9]: > 50%
inhibition [10]: > 80%
inhibition [11]: > 80%
inhibition [12]: > 90%
inhibition [13]: 96%
inhibition [14]: > 50%
inhibition [15]: > 50%
inhibition [16]: > 50%
inhibition [17]: > 50%
IC50 ([1]; read-out: IC50): 0.228 µM
inhibition [18]: > 90%
IC50 [19]: 0.125 µM
inhibition [21]: > 80%
inhibition [22]: > 80%
SMILES: CC(C)(O)[C@H]1CC[C@H](Nc2ccn3ncc(-c4cccc(Cl)c4)c3n2)CC1
IC50 [3]: > 30 µM
EC50 [6]: 0.6 µM
EC50 [20]: 0.914 µM
